The nature of test [1]: GSH reactivity of the compound assessed as adducts formation by RP-HPLC analysis. An outline of the steps: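 Fresh aqueous glutathione (10 mM solution) was added to 50 mM Tris-maleate buffer, pH 7.5. The reaction was started with compound from 10 mM DMSO stock (final 250 μM). Mixtures were followed by reversed-phase HPLC on an ODS column with a gradient to 100% B; rate constants are given in l·mol⁻¹·s⁻¹.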

The test system of test [2] is Escherichia coli. Put plainly: Inhibition of wild-type Escherichia coli MurE compound preincubated for 10 mins before substrate addition at 25 uM measured after 15 mins by LC-MS method. In short, it runs like this:
(§1)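 E. coli wild-type enzyme (4 nM) was preincubated with 25 μM compound for 10 min at 37 °C. Enzymatically generated nucleotide-sugar substrate (~200 μM) plus ATP (~200 μM), or NADPH 200 μM for MurB, was added for 10 min. Reactions were started with amino-acid cosubstrate (MurC–F) or EP-UNAG (MurB), run 15 min at 37 °C, and quenched with formic acid. Product was measured by negative-ESI LC-MS EIC peak area. MgCl2: MurC 10, MurD/E 2, MurF 5 mM; MurB had 5 mM KCl. All in 50 mM NH4HCO3, 0.07% BSA, 1% DMSO; triplicate.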

The subject of test [3] is Escherichia coli. Put plainly: Inhibition of wild-type Escherichia coli MurC compound preincubated for 10 mins before substrate addition at 25 uM measured after 15 mins by LC-MS method. In short, it runs like this: as §1
The target in another test is Prothrombin (Bos taurus) (UniProt P00735). Put plainly: Inhibition of Bovine thrombin using Boc-Val-Pro-Arg-AMC as substrate compound preincubated at 25 uM for 15 mins by fluorescence assay. In short, it runs like this: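 Bovine thrombin (final 10 nM) was preincubated 15 min with 25 μM compound in 50 mM Tris-HCl pH 7.5, 150 mM NaCl, 0.05% Tween 20. The reaction was started with Boc-Val-Pro-Arg-AMC (50 μM final). Fluorescence (ex 355/em 460 nm) was monitored continuously for 10 min; activity taken as slope (RFU/s). Triplicate.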

Test [4] addresses Genome polyprotein (dengue virus type 2) (UniProt P12823). Put plainly: Inhibition of Dengue virus serotype 2 NS2B-NS3 protease at 50 uM.
The test system of test [5] is Escherichia coli. Put plainly: Inhibition of Escherichia coli MetAP at 25 uM after 20 mins by HPLC analysis. In short, it runs like this:
(§2)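 Endpoint assay. Enzyme (50 nM) was preincubated with 25 μM compound for 20 min at 37 °C in 50 mM Tris pH 7.5, 100 mM NaCl, 100 μM CoCl2, 0.075% BSA. MGMM substrate (400 μM) was then added for 15 min (human MetAP-1) or 20 min (E. coli MetAP). Reactions were stopped with TFA. GMM product was quantified by RP-HPLC, UV 214 nm. Triplicate.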

The target of test [6] is Methionine aminopeptidase 1 (Homo sapiens) (UniProt P53582). Put plainly: Inhibition of human MetAP at 25 uM after 20 mins by HPLC analysis. In short, it runs like this: as §2
Test [7] deals with Escherichia coli. Put plainly: Inhibition of wild-type Escherichia coli MurB compound preincubated for 10 mins before substrate addition at 25 uM measured after 15 mins by LC-MS method. An outline of the steps: as §1
For test [8], the system named is Escherichia coli. Put plainly: Inhibition of wild-type Escherichia coli MurA compound preincubated for 10 mins before substrate addition at 25 uM measured after 15 mins by LC-MS method.
Test [9] deals with Genome polyprotein (West Nile virus) (UniProt P06935). Put plainly: Inhibition of West Nile virus NS2B-NS3 protease at 50 uM.
Test [10] deals with Escherichia coli. Put plainly: Inhibition of wild-type Escherichia coli MurF compound preincubated for 10 mins before substrate addition at 25 uM measured after 15 mins by LC-MS method. In short, it runs like this: as §1
In test [11] the test system is Escherichia coli. Put plainly: Inhibition of wild-type Escherichia coli MurD compound preincubated for 10 mins before substrate addition at 25 uM measured after 15 mins by LC-MS method. An outline of the steps: as §1

Genome polyprotein (West Nile virus), sequence (P06935 whole entry): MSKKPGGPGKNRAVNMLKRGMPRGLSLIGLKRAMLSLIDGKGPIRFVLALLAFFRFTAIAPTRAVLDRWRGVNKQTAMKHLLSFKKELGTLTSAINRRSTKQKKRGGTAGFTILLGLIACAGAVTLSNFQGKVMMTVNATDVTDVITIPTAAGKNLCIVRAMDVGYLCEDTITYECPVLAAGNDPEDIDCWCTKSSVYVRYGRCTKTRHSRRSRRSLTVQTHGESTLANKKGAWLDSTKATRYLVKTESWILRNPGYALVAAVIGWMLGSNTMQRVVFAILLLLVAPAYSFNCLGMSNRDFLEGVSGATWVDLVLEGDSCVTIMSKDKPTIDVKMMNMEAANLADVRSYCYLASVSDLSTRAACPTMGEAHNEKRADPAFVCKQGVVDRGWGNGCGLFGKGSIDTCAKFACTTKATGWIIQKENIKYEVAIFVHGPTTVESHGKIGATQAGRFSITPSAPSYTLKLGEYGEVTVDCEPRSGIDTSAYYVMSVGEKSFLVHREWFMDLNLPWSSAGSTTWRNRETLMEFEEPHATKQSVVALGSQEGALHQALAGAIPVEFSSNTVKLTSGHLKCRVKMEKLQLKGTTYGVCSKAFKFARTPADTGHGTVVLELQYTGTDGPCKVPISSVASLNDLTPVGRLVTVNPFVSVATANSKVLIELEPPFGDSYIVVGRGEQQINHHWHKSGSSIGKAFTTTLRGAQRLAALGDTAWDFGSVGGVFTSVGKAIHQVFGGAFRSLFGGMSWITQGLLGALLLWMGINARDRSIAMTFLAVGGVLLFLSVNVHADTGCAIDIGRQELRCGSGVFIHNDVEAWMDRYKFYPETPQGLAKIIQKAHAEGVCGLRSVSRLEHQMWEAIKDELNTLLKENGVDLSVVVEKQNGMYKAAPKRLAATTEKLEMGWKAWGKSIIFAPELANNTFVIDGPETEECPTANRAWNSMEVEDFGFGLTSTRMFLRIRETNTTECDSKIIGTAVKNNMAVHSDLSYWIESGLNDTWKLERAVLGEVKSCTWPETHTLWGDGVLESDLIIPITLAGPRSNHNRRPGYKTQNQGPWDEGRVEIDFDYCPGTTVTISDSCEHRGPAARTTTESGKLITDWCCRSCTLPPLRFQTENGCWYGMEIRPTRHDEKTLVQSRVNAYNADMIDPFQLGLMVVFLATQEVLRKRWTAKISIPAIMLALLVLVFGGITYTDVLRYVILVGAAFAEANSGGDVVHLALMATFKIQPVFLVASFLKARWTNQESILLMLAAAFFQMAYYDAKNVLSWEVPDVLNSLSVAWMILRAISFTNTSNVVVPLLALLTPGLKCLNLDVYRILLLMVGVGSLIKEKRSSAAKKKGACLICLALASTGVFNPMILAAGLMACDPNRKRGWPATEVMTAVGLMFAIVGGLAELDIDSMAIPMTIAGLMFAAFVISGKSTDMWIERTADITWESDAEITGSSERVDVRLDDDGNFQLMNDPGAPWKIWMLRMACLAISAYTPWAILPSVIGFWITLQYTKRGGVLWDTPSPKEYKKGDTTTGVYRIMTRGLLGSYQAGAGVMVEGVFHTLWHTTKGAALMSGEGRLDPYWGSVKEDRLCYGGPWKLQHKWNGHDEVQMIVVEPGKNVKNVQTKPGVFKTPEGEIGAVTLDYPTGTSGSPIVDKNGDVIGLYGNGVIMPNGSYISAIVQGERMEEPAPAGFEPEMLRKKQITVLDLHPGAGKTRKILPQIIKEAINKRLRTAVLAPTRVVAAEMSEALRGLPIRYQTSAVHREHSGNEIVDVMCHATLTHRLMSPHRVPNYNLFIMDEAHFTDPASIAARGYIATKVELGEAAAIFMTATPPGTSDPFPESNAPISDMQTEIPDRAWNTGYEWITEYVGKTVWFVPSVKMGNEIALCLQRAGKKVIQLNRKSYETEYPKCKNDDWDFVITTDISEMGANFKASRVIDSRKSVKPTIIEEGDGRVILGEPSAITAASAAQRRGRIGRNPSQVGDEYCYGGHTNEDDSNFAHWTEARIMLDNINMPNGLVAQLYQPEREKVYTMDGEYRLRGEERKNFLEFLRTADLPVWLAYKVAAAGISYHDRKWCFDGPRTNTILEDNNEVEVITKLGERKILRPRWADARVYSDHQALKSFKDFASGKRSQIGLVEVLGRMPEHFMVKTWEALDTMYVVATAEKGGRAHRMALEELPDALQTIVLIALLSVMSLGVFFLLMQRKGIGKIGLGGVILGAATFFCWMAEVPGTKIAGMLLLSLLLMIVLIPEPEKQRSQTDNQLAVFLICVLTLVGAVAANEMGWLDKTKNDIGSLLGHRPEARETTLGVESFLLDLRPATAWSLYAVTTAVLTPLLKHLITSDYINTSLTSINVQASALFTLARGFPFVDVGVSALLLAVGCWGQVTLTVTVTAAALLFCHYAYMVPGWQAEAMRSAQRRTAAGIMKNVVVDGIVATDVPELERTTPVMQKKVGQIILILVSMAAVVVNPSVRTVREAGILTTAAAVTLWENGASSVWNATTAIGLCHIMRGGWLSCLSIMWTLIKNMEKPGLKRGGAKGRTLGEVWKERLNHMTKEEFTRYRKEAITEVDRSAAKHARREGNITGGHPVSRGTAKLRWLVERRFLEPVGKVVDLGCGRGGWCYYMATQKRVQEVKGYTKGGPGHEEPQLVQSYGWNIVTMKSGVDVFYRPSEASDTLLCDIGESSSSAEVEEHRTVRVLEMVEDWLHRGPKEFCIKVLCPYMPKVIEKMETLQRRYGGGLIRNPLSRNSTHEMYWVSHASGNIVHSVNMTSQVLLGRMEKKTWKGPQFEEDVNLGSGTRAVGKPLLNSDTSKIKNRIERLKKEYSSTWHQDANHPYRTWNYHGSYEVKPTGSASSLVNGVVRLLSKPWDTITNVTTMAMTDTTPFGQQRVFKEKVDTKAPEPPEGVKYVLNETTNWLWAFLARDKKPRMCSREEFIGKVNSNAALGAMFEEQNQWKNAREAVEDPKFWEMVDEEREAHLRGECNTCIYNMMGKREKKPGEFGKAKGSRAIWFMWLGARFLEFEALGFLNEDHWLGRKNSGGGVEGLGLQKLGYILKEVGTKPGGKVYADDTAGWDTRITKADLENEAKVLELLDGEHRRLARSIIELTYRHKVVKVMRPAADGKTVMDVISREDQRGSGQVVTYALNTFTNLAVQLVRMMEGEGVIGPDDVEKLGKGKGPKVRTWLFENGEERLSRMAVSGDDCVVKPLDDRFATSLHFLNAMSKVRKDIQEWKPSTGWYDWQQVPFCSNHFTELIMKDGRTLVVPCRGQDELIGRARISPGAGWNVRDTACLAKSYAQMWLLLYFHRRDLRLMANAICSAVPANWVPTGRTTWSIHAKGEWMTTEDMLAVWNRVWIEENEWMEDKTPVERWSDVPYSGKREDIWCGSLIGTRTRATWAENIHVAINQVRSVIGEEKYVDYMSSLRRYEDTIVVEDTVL

In the case of `CCCCC(N)C(=O)OC` (stereo not given), in test [1], the Activity is under 0.1 L/mol/s. Further, the inhibition is 17% in the test on Escherichia coli [2]; under 15% in the test with Escherichia coli [3]; under 15% against Prothrombin (Bos taurus); under 15% in test [4]; under 15% with Escherichia coli [5]; under 15% in test [6]. For the same molecule, the inhibition with Escherichia coli [7] was under 22%; in the test on Escherichia coli [8], under 15%; in test [9], under 15%; in the test with Escherichia coli [10] it was under 15%; in the test on Escherichia coli [11] it was 18%.
For `Cc1ccc(NC(=O)CCl)cc1`, in test [1], the Activity was under 0.1 L/mol/s. Besides, the inhibition (with Escherichia coli [2]; with Escherichia coli [3]; at Prothrombin (Bos taurus); in test [4]; in the test on Escherichia coli [5]; in [6]) was under 15% each time. Further, the inhibition (with Escherichia coli [7]; with Escherichia coli [8]; in [9]; in the test on Escherichia coli [10]; in the test with Escherichia coli [11]) was under 15% each time.
For `Cc1ccc(NC(=O)CC#N)cc1`, the Activity in test [1] was under 0.1 L/mol/s. Moreover, the inhibition (in the test with Escherichia coli [2]; in the test with Escherichia coli [3]; on Prothrombin (Bos taurus); in [4]; in the test on Escherichia coli [5]; in test [6]) was under 15% in each case. In addition, the inhibition (with Escherichia coli [7]; in the test with Escherichia coli [8]; in [9]; in the test with Escherichia coli [10]; in the test on Escherichia coli [11]) was under 15% each time.
For `CC(=O)Nc1ccc([N+](=O)[O-])cc1`, the Activity in test [1] is under 0.1 L/mol/s. For the same molecule, the inhibition (with Escherichia coli [2]; with Escherichia coli [3]; against Prothrombin (Bos taurus); in [4]; in the test on Escherichia coli [5]; in [6]) was under 15% in each case. Further, the inhibition (in the test on Escherichia coli [7]; in the test with Escherichia coli [8]; in test [9]; with Escherichia coli [10]; with Escherichia coli [11]) was under 15% throughout.
`COc1ccc(NC(=O)CCl)cc1`: the Activity in [1] is under 0.1 L/mol/s. The inhibition (in the test on Escherichia coli [2]; with Escherichia coli [3]; at Prothrombin (Bos taurus); in test [4]; with Escherichia coli [5]; in [6]) was under 15% each time. For the same molecule, the inhibition (with Escherichia coli [7]; in the test with Escherichia coli [8]; in [9]; with Escherichia coli [10]; with Escherichia coli [11]) was under 15% in each case.
As for `C=CCNc1ccc(OC)cc1`, in test [1], the Activity was under 0.1 L/mol/s. Further, the inhibition (with Escherichia coli [2]; in the test with Escherichia coli [3]; against Prothrombin (Bos taurus); in test [4]; with Escherichia coli [5]; in [6]) was under 15% throughout. Moreover, the inhibition in the test with Escherichia coli [7] is 20%; with Escherichia coli [8] it was under 15%; in test [9], under 15%; in the test on Escherichia coli [10] it was under 15%; in the test with Escherichia coli [11] it was under 15%.
Turning to `N#CCC(=O)Nc1ccc([N+](=O)[O-])cc1`, the Activity in test [1] is under 0.1 L/mol/s. Moreover, the inhibition (in the test with Escherichia coli [2]; in the test with Escherichia coli [3]; at Prothrombin (Bos taurus); in [4]; in the test with Escherichia coli [5]; in test [6]) was under 15% throughout. The inhibition (in the test with Escherichia coli [7]; with Escherichia coli [8]; in test [9]; with Escherichia coli [10]; in the test on Escherichia coli [11]) was under 15% in each case.
As for `COc1ccc(NC(=O)n2ccnc2)cc1`, in test [1], the Activity was under 0.1 L/mol/s. In addition, the inhibition (with Escherichia coli [2]; in the test on Escherichia coli [3]; against Prothrombin (Bos taurus); in test [4]; in the test on Escherichia coli [5]; in test [6]) was under 15% in each case. Besides, the inhibition with Escherichia coli [7] was under 15%; with Escherichia coli [8] it was 17%; in [9] it was under 15%; with Escherichia coli [10] it was under 15%; in the test on Escherichia coli [11], under 15%.
As to `BrC1=NOC(c2ccccc2)C1` (stereo not given), the Activity in test [1] is under 0.1 L/mol/s. Besides, the inhibition (in the test with Escherichia coli [2]; with Escherichia coli [3]; at Prothrombin (Bos taurus); in test [4]; in the test on Escherichia coli [5]; in [6]) was under 15% each time. For the same molecule, the inhibition is under 15% in the test with Escherichia coli [7]; under 15% in the test on Escherichia coli [8]; under 15% in [9]; under 15% in the test on Escherichia coli [10]; under 17% in the test on Escherichia coli [11].
Regarding `C=CCNCc1ccccc1`, the Activity in test [1] was under 0.1 L/mol/s. In addition, the inhibition (in the test with Escherichia coli [2]; in the test on Escherichia coli [3]; against Prothrombin (Bos taurus); in test [4]; in the test on Escherichia coli [5]; in test [6]) was under 15% in each case. Also, the inhibition (in the test on Escherichia coli [7]; with Escherichia coli [8]; in test [9]; in the test on Escherichia coli [10]; in the test with Escherichia coli [11]) was under 15% throughout.
As to `O=C(CCl)NC1CCCC1`, the Activity in test [1] is under 0.1 L/mol/s. The inhibition (in the test with Escherichia coli [2]; in the test on Escherichia coli [3]; against Prothrombin (Bos taurus); in test [4]; in the test with Escherichia coli [5]; in test [6]) was under 15% in each case. Besides, the inhibition (in the test on Escherichia coli [7]; in the test with Escherichia coli [8]; in test [9]; in the test on Escherichia coli [10]; in the test with Escherichia coli [11]) was under 15% in each case.
Take `N#CCC(=O)NCCc1ccccc1`: the Activity in test [1] is under 0.1 L/mol/s. Further, the inhibition (in the test on Escherichia coli [2]; with Escherichia coli [3]; against Prothrombin (Bos taurus); in test [4]; in the test with Escherichia coli [5]; in [6]) was under 15% throughout. The inhibition was under 15% in the test on Escherichia coli [7]; under 15% with Escherichia coli [8]; 22% in test [9]; under 15% in the test on Escherichia coli [10]; under 15% with Escherichia coli [11].
Consider `O=C(CCl)Nc1ccc([N+](=O)[O-])cc1`, for which the Activity in test [1] was under 0.1 L/mol/s. Also, the inhibition (in the test with Escherichia coli [2]; in the test on Escherichia coli [3]; at Prothrombin (Bos taurus); in [4]; in the test with Escherichia coli [5]; in [6]) was under 15% each time. The inhibition (in the test with Escherichia coli [7]; in the test with Escherichia coli [8]; in test [9]; with Escherichia coli [10]; with Escherichia coli [11]) was under 15% in each case.
Consider `C=CCNCCc1ccccc1`, for which, in test [1], the Activity was under 0.1 L/mol/s. The inhibition (in the test on Escherichia coli [2]; in the test on Escherichia coli [3]; at Prothrombin (Bos taurus); in test [4]; in the test on Escherichia coli [5]; in test [6]) was under 15% throughout. Besides, the inhibition (in the test on Escherichia coli [7]; in the test on Escherichia coli [8]; in test [9]; in the test with Escherichia coli [10]; in the test on Escherichia coli [11]) was under 15% in each case.
As to `C=CCNc1ccc(F)cc1`, the Activity in [1] was under 0.1 L/mol/s. Besides, the inhibition (with Escherichia coli [2]; with Escherichia coli [3]; on Prothrombin (Bos taurus); in test [4]; in the test with Escherichia coli [5]; in test [6]) was under 15% in each case. The inhibition was 17% with Escherichia coli [7]; under 15% with Escherichia coli [8]; under 15% in [9]; under 15% in the test with Escherichia coli [10]; under 15% with Escherichia coli [11].

These data come from ChEMBL document CHEMBL3352149, “Promiscuity and selectivity in covalent enzyme inhibition: a systematic study of electrophilic fragments” (J Med Chem, 2014).
